Results collected from several papers.
Each line is one published result; the experiments were not run side by side.
Target: Dual specificity tyrosine-phosphorylation-regulated kinase 4 (DYRK4, Homo sapiens, UniProt Q9NR20)
Sequence (Q9NR20 1-520, as in one of the studies): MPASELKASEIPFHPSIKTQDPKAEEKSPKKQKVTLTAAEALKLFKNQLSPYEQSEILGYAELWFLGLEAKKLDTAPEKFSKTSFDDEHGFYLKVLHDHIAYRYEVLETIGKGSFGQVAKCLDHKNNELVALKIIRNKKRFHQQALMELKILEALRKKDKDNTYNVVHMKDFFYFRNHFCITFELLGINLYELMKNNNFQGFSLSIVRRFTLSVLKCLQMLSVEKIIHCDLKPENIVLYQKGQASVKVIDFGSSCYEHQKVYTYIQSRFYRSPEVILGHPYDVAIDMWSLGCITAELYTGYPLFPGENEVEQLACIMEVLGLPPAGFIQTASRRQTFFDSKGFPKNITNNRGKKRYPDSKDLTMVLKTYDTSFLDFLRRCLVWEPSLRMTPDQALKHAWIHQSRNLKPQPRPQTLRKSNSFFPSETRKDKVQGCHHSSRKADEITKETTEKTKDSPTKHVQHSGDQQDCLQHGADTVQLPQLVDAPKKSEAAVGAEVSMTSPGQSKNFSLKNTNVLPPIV

SMILES | test | setting | quantity | value
O=C1Nc2ccc(Cl)cc2C1=Cc1cc(Cl)c(O)c(Cl)c1 | cell-free assay | 0.5 µM | remaining signal | 95.7%
CC(C)(O)[C@H]1CC[C@H](Nc2ccc3ncc(-c4cccc(C(F)(F)F)c4)n3n2)CC1 | enzyme activity, inhibitor | 1 µM | remaining activity | 97.3%
CCCS(=O)(=O)Nc1ccc(F)c(C(=O)c2c[nH]c3ncc(-c4ccc(Cl)cc4)cc23)c1F | enzyme activity, inhibitor | 1 µM | inhibition | < 10%
COc1cc2ncnc(Nc3ccc(Oc4ccccc4)c(C)c3C)c2cc1OC | enzyme activity, inhibitor | 1 µM | inhibition | -1%
O=C(Nc1cnn(-c2csc(C(=O)NC3COC3)c2)c1)Nc1c(F)cccc1Cl | enzyme activity, inhibitor | 5 µM | remaining activity | 96.2%
COc1cc(-c2cc(-c3ccc(N4CCNCC4)cc3)cnc2C)cc(OC)c1OC | enzyme activity, inhibitor | 0.1 µM | inhibition | 2%
CC(C)(C)c1nc(-c2cccc(NS(=O)(=O)c3c(F)cccc3F)c2F)c(-c2ccnc(N)n2)s1 | enzyme activity, inhibitor, radiometric | 1 µM | remaining activity | 38%
Cn1cc(-c2cc(F)cc(N3CCn4c(cc5c4CCCC5)C3=O)c2CO)cc(Nc2ccc(N3CCN(C4COC4)CC3)cn2)c1=O | enzyme activity, inhibitor | 0.1 µM | inhibition | 5%
Cn1cnc(Br)c1C1=CN(c2ncnc3[nH]cnc23)CCS1 | enzyme activity, inhibitor, radiometric | 50 nM | inhibition | 14.9%
COc1cc2ncnc(Nc3ccc(Oc4ccccc4)cc3C)c2cc1OC | enzyme activity, inhibitor | 1 µM | inhibition | 0%
Cn1cc(-c2cccc(N3CCc4c(sc5c4CC(C)(C)C5)C3=O)c2CO)cc(Nc2ccncn2)c1=O | enzyme activity, inhibitor | 1 µM | inhibition | 2%
O=C(Nc1cnn(-c2csc(C(=O)NC3COC3)c2)c1)Nc1ccccc1Cl | enzyme activity, inhibitor | 5 µM | remaining activity | 94.6%
O=C1NC(=O)c2cc(Nc3ccc(F)cc3)c(Nc3ccc(F)cc3)cc21 | cell-free assay | 0.5 µM | remaining signal | 98.6%
CC(C)(C)c1nc2c(s1)c1nc(N)ncc1c1ccc(NS(=O)(=O)c3c(F)cccc3F)c(F)c12 | enzyme activity, inhibitor, radiometric | 1 µM | remaining activity | 92%
